Test results from ChEMBL document CHEMBL4138228, “Substituted carbamothioic amine-1-carbothioic thioanhydrides as novel trichomonicidal fungicides: Design, synthesis, and biology” (Eur J Med Chem, 2018).
Values after ≈ are worked out from the molar mass of the structure shown.

Legend:
Nakaseomyces glabratus = test: Antifungal activity against Candida glabrata ATCC 2001 after 48 hrs by broth microdilution method; type: functional; settings: ATCC 2001, 48 h
How it was run: (§1)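 Broth microdilution per NCCLS guidelines in MOPS-buffered RPMI 1640; starting inoculum 1-5 x 10^3 CFU/mL; plates incubated at 35 °C; MIC recorded after 48 h; fluconazole as reference; experiments repeated three times.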

Plasmodium falciparum [1] = test: Antimalarial activity against chloroquine-resistant Plasmodium falciparum K1 infecetd in RBC after 72 hrs by SYBR Green dye-based fluorescence assay; type: functional, organism-based; settings: K1, Erythrocyte
Candida albicans [2] = test: Antifungal activity against Candida albicans patient isolate after 48 hrs by broth microdilution method; type: functional; how it was run: as §1
HeLa = test: Cytotoxicity against human HeLa cells after 24 hrs by MTT assay; type: cell-based
[3] = Selectivity index, ratio of IC50 for human HeLa cells to MIC for metronidazole-susceptible Trichomonas vaginalis; type: toxicity; settings: read-out: Selectivity Index
Sporothrix schenckii = test: Antifungal activity against Sporothrix schenckii after 48 hrs by broth microdilution method; type: functional; how it was run: as §1
Trichomonas vaginalis [4] = test: Antitrichomonas activity against metronidazole-susceptible Trichomonas vaginalis assessed as decrease in cell viability after 48 hrs by trypan blue exclusion method; type: functional
Candida albicans [5] = test: Antifungal activity against Candida albicans MTCC 183 after 48 hrs by broth microdilution method; type: functional; settings: MTCC 183, 48 h; how it was run: as §1
Trichomonas vaginalis [6] = test: Potency index, ratio of metronidazole MIC to test compound MIC for metronidazole-susceptible Trichomonas vaginalis; type: functional
Cryptococcus neoformans = test: Antifungal activity against Cryptococcus neoformans after 48 hrs by broth microdilution method; type: functional; how it was run: as §1
Candida albicans [7] = test: Antifungal activity against Candida albicans ATCC 10231 after 48 hrs by broth microdilution method; type: functional; settings: ATCC 10231, 48 h; how it was run: as §1
Plasmodium falciparum [8] = test: Antimalarial activity against chloroquine-sensitive Plasmodium falciparum 3D7 infecetd in RBC after 72 hrs by SYBR Green dye-based fluorescence assay; type: functional, organism-based; settings: 3D7, Erythrocyte
Candida parapsilosis = test: Antifungal activity against Candida parapsilosis ATCC 22019 after 48 hrs by broth microdilution method; type: functional; settings: Lodderomyces parapsilosis, ATCC 22019, 48 h; how it was run: as §1
Candida albicans [9] = test: Antifungal activity against Candida albicans ATCC 14053 after 48 hrs by broth microdilution method; type: functional; settings: ATCC 14053, 48 h; how it was run: as §1
Candida albicans [10] = test: Antifungal activity against Candida albicans ATCC 66027 after 48 hrs by broth microdilution method; type: functional; settings: ATCC 66027, 48 h; how it was run: as §1
Trichomonas vaginalis [11] = test: Antitrichomonas activity against metronidazole-resistant Trichomonas vaginalis CDC085 ATCC 50143 assessed as decrease in cell viability after 48 hrs by trypan blue exclusion method; type: functional; settings: CDC085 ATCC 50143, 48 h
[12] = Selectivity index, ratio of IC50 for human HeLa cells to MIC for metronidazole-resistant Trichomonas vaginalis CDC085 ATCC 50143; type: toxicity; settings: read-out: Selectivity Index
[13] = tested on: Trichophyton mentagrophytes; test: Antifungal activity against Trichophyton mentagrophytes after 48 hrs by broth microdilution method; type: functional; how it was run: as §1
Trichomonas vaginalis [14] = test: Potency index, ratio of metronidazole MIC to test compound MIC for metronidazole-resistant Trichomonas vaginalis CDC085 ATCC 50143; type: functional

SMILES	MIC (Nakaseomyces glabratus) [µM]	IC50 (Plasmodium falciparum [1]) [mM]	MIC (Candida albicans [2]) [µM]	IC50 (HeLa) [mM]	selectivity ratio [3]	MIC (Sporothrix schenckii) [µM]	MIC (Trichomonas vaginalis [4]) [µM]	MIC (Candida albicans [5]) [µM]	Ratio (Trichomonas vaginalis [6])	MIC (Cryptococcus neoformans) [µM]	MIC (Candida albicans [7]) [µM]	IC50 (Plasmodium falciparum [8]) [mM]	MIC (Candida parapsilosis) [µM]	MIC (Candida albicans [9]) [µM]	MIC (Candida albicans [10]) [µM]	MIC (Trichomonas vaginalis [11]) [µM]	selectivity ratio [12]	MIC [13] [µM]	Ratio (Trichomonas vaginalis [14])
CN(C)C(=S)SC(=S)N1CCN(C(=S)Nc2ccccc2)CC1	> 130	0.00166	> 130	> 5	> 617	130 (≈ 50 µg/mL)	8.1 (≈ 3.12 µg/mL)	> 130	2.2	> 130	> 130	0.00072	> 130	> 130	> 130	32.5 (≈ 12.5 µg/mL)	> 154	130 (≈ 50 µg/mL)	11.4
CCSC(=S)N1CCN(C(=S)SC(=S)N(C)C)CC1	> 141		17.6 (≈ 6.23 µg/mL)	4.48	31	35.2 (≈ 12.5 µg/mL)	141 (≈ 49.9 µg/mL)	70.5 (≈ 24.9 µg/mL)		141 (≈ 49.9 µg/mL)	141 (≈ 49.9 µg/mL)		8.81 (≈ 3.12 µg/mL)	141 (≈ 49.9 µg/mL)	70.5 (≈ 24.9 µg/mL)	282 (≈ 99.9 µg/mL)	15	35.2 (≈ 12.5 µg/mL)	1.3 - 11.2
CCCCN1CCN(C(=S)SC(=S)N(C)C)CC1	163 (≈ 49.9 µg/mL)		163 (≈ 49.9 µg/mL)	4.1	200	163 (≈ 49.9 µg/mL)	20.4 (≈ 6.24 µg/mL)	81.7 (≈ 25 µg/mL)		163 (≈ 49.9 µg/mL)	163 (≈ 49.9 µg/mL)		163 (≈ 49.9 µg/mL)	163 (≈ 49.9 µg/mL)	81.7 (≈ 25 µg/mL)	81.7 (≈ 25 µg/mL)	50	163 (≈ 49.9 µg/mL)	1.3 - 9.5
CN1CCN(C(=S)SC(=S)N(C)C)CC1	190 (≈ 50.1 µg/mL)		95 (≈ 25 µg/mL)	1.22	26	95 (≈ 25 µg/mL)	47.5 (≈ 12.5 µg/mL)	95 (≈ 25 µg/mL)		190 (≈ 50.1 µg/mL)	190 (≈ 50.1 µg/mL)		190 (≈ 50.1 µg/mL)	95 (≈ 25 µg/mL)	47.5 (≈ 12.5 µg/mL)	95 (≈ 25 µg/mL)	12	95 (≈ 25 µg/mL)	1.3 - 9.5
CN(C)C(=S)SC(=S)N1CCN(C(=S)NCCc2ccccc2)CC1	> 121		> 121	> 5	> 83	> 121	60.5 (≈ 25 µg/mL)	> 121		> 121	> 121		> 121	> 121	> 121	242 (≈ 99.9 µg/mL)	> 20	> 121	1.3 - 11.2
CN(C)C(=S)SC(=S)N1CCCCCC1	11.9 (≈ 3.12 µg/mL)		23.9 (≈ 6.26 µg/mL)	> 5	> 52	23.9 (≈ 6.26 µg/mL)	95.4 (≈ 25 µg/mL)	47.7 (≈ 12.5 µg/mL)		47.7 (≈ 12.5 µg/mL)	23.9 (≈ 6.26 µg/mL)		23.9 (≈ 6.26 µg/mL)	11.9 (≈ 3.12 µg/mL)	23.9 (≈ 6.26 µg/mL)	191 (≈ 50.1 µg/mL)	> 26	23.9 (≈ 6.26 µg/mL)	1.5 - 3.8
CCOC(=O)N1CCN(C(=S)SC(=S)N(C)C)CC1	156 (≈ 50.1 µg/mL)		156 (≈ 50.1 µg/mL)	0.53	6	77.9 (≈ 25 µg/mL)	77.9 (≈ 25 µg/mL)	156 (≈ 50.1 µg/mL)		156 (≈ 50.1 µg/mL)	> 156		156 (≈ 50.1 µg/mL)	156 (≈ 50.1 µg/mL)	38.9 (≈ 12.5 µg/mL)	156 (≈ 50.1 µg/mL)	3	77.9 (≈ 25 µg/mL)	1.3 - 9.5
CN(C)C(=S)SC(=S)N1CCCCC1	50.4 (≈ 12.5 µg/mL)		101 (≈ 25 µg/mL)	> 5	> 200	101 (≈ 25 µg/mL)	25.2 (≈ 6.26 µg/mL)	50.4 (≈ 12.5 µg/mL)		202 (≈ 50.1 µg/mL)	50.4 (≈ 12.5 µg/mL)		101 (≈ 25 µg/mL)	25.2 (≈ 6.26 µg/mL)	50.4 (≈ 12.5 µg/mL)	101 (≈ 25 µg/mL)	> 50	101 (≈ 25 µg/mL)	1.5 - 3.8
